# Reference: ChEMBL document CHEMBL4118144, “Design, Synthesis, and Testing of Potent, Selective Hepsin Inhibitors via Application of an Automated Closed-Loop Optimization Platform” (J Med Chem, 2018)
# Activity calls are given as the source filed them. The rule behind the calls is not given here.
# What was measured:
# [1] = Chromatographic hydrophobicity index, log D of the compound at pH 7 by HPLC/UV analysis; format: physicochemical; conditions: buffer
# [2] = biological target: Serine protease hepsin (Homo sapiens, UniProt P05981); assay: Inhibition of doxycycline induced hepsin-mediated conversion of Pro-HGF into active form in human MCF10A cells assessed as decrease in MET phosphorylation (Tyr1243/1245) at 1 to 10 uM preincubated for 30 mins followed by recombinant human pro-HGF addition measured after 30 mins by immunoblot method; format: cell-based
# Outline: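 Dox-induced MCF10A-Indu20-hepsin cells given DMSO or inhibitor for 30 min, then 50 ng/mL recombinant human Pro-HGF; MET phosphorylation (Tyr1243/1245) detected by immunoblotting.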
# Chain of Serine protease hepsin (P05981 1-162 limits assumed): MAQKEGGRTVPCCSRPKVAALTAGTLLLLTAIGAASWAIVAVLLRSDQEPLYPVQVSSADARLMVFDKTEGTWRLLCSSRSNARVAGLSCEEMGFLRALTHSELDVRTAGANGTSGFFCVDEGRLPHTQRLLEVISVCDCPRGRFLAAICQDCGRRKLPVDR
# Chain of Serine protease hepsin (P05981 163-417 limits assumed): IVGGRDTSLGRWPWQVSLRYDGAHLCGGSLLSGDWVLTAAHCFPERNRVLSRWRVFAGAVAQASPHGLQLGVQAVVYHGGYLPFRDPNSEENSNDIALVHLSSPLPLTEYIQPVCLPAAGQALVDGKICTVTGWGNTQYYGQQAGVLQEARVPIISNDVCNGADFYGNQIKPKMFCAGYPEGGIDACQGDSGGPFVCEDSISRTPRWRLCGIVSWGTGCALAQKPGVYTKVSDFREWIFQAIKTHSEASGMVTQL
SMILES,chromatographic logD [1],inhibition [2]
Cc1ccc(S(=O)(=O)N[C@@H](C(=O)Nc2ccc(C(=N)N)cc2)C2CCCCC2)cc1,1.3,
Cc1ccc(S(=O)(=O)N[C@@H](C(=O)Nc2ccc(C(=N)N)cc2)c2ccccc2)cc1,,Active
